Here are results for seven compounds from ChEMBL document CHEMBL1148707, “Inhibition of the bacterial heme oxygenases from Pseudomonas aeruginosa and Neisseria meningitidis: novel antimicrobial targets” (J Med Chem, 2007).

One experiment has as its target T1, Heme oxygenase (Pseudomonas aeruginosa, UniProt O69002).
T1 sequence (O69002 whole entry): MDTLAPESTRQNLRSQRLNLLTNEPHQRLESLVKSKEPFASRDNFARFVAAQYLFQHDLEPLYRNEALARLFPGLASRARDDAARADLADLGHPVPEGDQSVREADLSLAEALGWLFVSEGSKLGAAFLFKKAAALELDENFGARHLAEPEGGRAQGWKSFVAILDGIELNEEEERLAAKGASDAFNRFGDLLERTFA
Put plainly: Binding affinity to Pseudomonas aeruginosa heme oxygenase. The method, boiled down: (§1)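 Fluorescence titration of purified apoprotein (1 µM; residual biliverdin removed by chromatofocusing) in 20 mM Tris-HCl pH 7.5. Compound added at 0.05-500 µM from DMSO stock. Mean of three experiments.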

The nature of experiment [1]: Binding affinity to Neisseria meningitidis heme oxygenase. The method in brief: as §1
A further experiment deals with Neisseria meningitidis. Description: Inhibition of Neisseria meningitidis heme oxygenase-mediated biliveridin production in Escherichia coli BL21 at 1500 uM. The method, boiled down:
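E. coli BL21(DE3) with leaky nm-HO expression grown overnight (16 h) in LB with 100 µg/mL ampicillin, with or without 1500 µM compound, no iron restriction. Cells lysed with 50 µM β/δ-biliverdin added as internal standard. Biliverdin extracted into chloroform, converted to dimethyl esters, analysed by HPLC. α-Biliverdin peak integrated against the standard.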

Experiment [2] deals with Pseudomonas aeruginosa. Put plainly: Growth inhibition of Pseudomonas aeruginosa MPA01 at <250 uM. In kind it is functional, organism-based. The method in brief: (§2)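 MPA01 grown 8 h at 37 °C, then diluted to OD600 0.05 in iron-restricted succinate minimal medium pH 7.0 with heme as iron source. Compound added from DMSO at 10-1500 µM. Incubated 10 h at 37 °C with aeration in 96-well format, then OD600 read.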

Experiment [3] deals with Pseudomonas aeruginosa. Put plainly: Growth inhibition of Pseudomonas aeruginosa MPA01 at >250 uM. The experiment is classed as functional, organism-based. The method in brief:
as §2

Experiment [4] concerns Pseudomonas aeruginosa. Description: Growth inhibition of Pseudomonas aeruginosa MPA01 in presence of haemoglobin. The experiment is classed as functional. Also on record: scale not given: the % may be the effect or the level left. The method in brief:
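MPA01 diluted to OD600 0.05 in succinate minimal medium pH 7.0 with 25 µM hemoglobin as sole iron source, with or without compound (DMSO). 10 h endpoint OD600 at 0-1500 µM, or hourly OD600 over 12 h at 500 µM, 37 °C with aeration. Compared with 40 µM Fe(III) pyoverdine cultures. Mean of three experiments.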

SMILES strings stand for the structures. pKd: −log10 of the molar value. Calls of active or inactive are those of the source. The rule behind the calls is not given here.

`O=C1C(O)=C/C(=N\c2ccccc2O)c2ccccc21`: the pKd at Heme oxygenase was 4.14; in experiment [1], 4.54. Further, the outcome in the experiment on Neisseria meningitidis and with Pseudomonas aeruginosa [2] was inactive.

In turn, `N=C(N/N=C\c1cccnc1)N/N=C\c1cccnc1` had a pKd in experiment [1] of 4.91. Further, in the experiment with Neisseria meningitidis, the outcome was Active. In addition, the result in the experiment on Pseudomonas aeruginosa [2] was inactive.

Regarding `O=C(NNC(=O)c1ccncc1)c1ccncc1`, the result in the experiment with Neisseria meningitidis and with Pseudomonas aeruginosa [2] was inactive.

As for `O=C(Nc1ccc(-c2cn3ccccc3n2)cc1)c1ccccc1[N+](=O)[O-]`, the negative-log Kd (pKd) at Heme oxygenase is 5.21; in experiment [1] it was 4.68. For the same compound, the result with Neisseria meningitidis was Active. In addition, the result in the experiment on Pseudomonas aeruginosa [2] was inactive.

`CN(C)c1ccc(/C=N/NC(=N)N)cc1`: the pKd in experiment [1] was 4.64. In the experiment with Neisseria meningitidis, the result was Active. For the same compound, the result in the experiment with Pseudomonas aeruginosa [2] was inactive.

`O=C(O)/C=C/C(=O)Nc1ccc(Nc2ccccc2)cc1`: the outcome in the experiment with Pseudomonas aeruginosa [3] and in the experiment on Neisseria meningitidis was Active. Further, the pKd was 4.70 at Heme oxygenase and 4.81 in experiment [1]. In addition, the outcome in the experiment on Pseudomonas aeruginosa [2] was inactive. Moreover, in the experiment on Pseudomonas aeruginosa [4], the Activity came to 40%.

For the compound `O=C(Cc1ccc(Cl)cc1)N/N=C/c1c[nH]c2ccccc12`, the result with Pseudomonas aeruginosa [3] and in the experiment on Neisseria meningitidis was Active. This compound also showed a pKd in experiment [1] of 4.85. The outcome with Pseudomonas aeruginosa [2] was inactive. Moreover, the Activity in the experiment on Pseudomonas aeruginosa [4] is 40%.

A word on the pKd: it is −log10 of the Kd, conventionally taken in molar units.
